# Screening data (PubChem)
# ERAP1 inh = ERAP1 (human) enzyme inhibition; Q9NZ08; recombinant ERAP1, Leu-AMC fluorescence, 60 min; inhibition, % at 10.7 µM; hit rate 0.15% among 340,000; AID 652197;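 active = mean replicate inhibition of at least 30%, or all replicates individually reaching that 30% level; inactive = mean below 30% and not every replicate reaching it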;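 note: 0% = neutral control wells and 100% = L-leucinethiol positive control wells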
# S100A4 MyoIIA = S100A4-myosin IIA interaction inhibition | AID 652163 | hit rate 0.14% among 360,000 | S100A4/TAMRA-MyoIIA peptide fluorescence polarization | inhibition, % at 10.7 µM | P26447;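 active = mean inhibition of at least 70% across replicates, with every replicate also reaching that level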
# Target sequence (P26447 whole entry, looked up): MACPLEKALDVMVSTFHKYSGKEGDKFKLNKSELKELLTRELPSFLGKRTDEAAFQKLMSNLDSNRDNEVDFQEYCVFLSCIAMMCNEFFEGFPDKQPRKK
#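 System – human S100A4 monomer protein, biochemical binding assay · Buffer or medium – Calcium-containing HEPES buffer, pH 7.2 · Timing – 5 min between mix addition and reading · Also added – TAMRA-labelled myosin IIA heavy-chain peptide probe, 5 nM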
# PGC1a acetyl inh = modulators of PGC1a acetylation; inhibition, % at 15.6 µM; U2OS PGC1a acetylation, AlphaScreen anti-acetyl-lysine; with virally co-expressed GCN5 acetyltransferase; hit rate 0.17% among 350,000;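 active = every replicate shows inhibition of at least 40%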;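 note: 0% = neutral control wells and 100% = positive control wells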
# Statin myotox sup = suppressors of simvastatin-induced myotoxicity in C2C12 myotubes | hit rate 0.78% among 330,000 | rescue of ATP level, % at 7.49 µM | AID 602340 | ATP luminescence, 48 h; scaled: DMSO 0, geranylgeraniol control 100;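 active = mean ATP rescue above about 67%, or every replicate alone reaching that limit, limit read from the data, passing the limit was not always enough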;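 note: myotubes were challenged with 10 µM simvastatin during compound exposure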
# Rtt109 HAT inh = C. albicans Rtt109 histone acetyltransferase inhibition | Q5AAJ8 | purified Rtt109/Vps75, ThioGlo CoA-SH fluorescence, 4 h | inhibition, % at 34.9 µM | hit rate 0.16% among 330,000 | AID 540336;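 active = inhibition of at least 50% in every replicate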
# Target sequence (Q5AAJ8 whole entry, looked up): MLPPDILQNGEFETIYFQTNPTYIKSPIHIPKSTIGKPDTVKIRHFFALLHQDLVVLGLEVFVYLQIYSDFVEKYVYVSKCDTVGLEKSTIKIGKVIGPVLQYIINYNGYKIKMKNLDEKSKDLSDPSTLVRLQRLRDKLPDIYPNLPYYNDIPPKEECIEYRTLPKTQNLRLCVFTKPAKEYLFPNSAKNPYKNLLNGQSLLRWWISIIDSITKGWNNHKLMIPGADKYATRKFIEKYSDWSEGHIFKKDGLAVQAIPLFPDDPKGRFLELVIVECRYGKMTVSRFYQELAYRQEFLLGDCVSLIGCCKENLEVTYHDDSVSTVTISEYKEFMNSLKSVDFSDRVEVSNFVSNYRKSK
# Active calls of the source: *; . = not tested or not shown. A selection: hits, their analogues and other compounds. The true share with any hit is near 0.98%.
SMILES,ERAP1 inh,S100A4 MyoIIA,PGC1a acetyl inh,Statin myotox sup,Rtt109 HAT inh
O=C(CCl)NC1CCCc2ccccc21 (stereo not drawn),-1.6,-1.7,-4.0,.,2.9
CS(=O)(=O)Nc1cccc(-c2cn3c(n2)SCC3)c1,26.1,-1.5,-22.9,2.3,5.5
CO[C@H]1CN(C)C(=O)c2cc(NC(C)=O)ccc2OC[C@@H](C)N(C(=O)c2ccncc2)C[C@H]1C,-1.6,-4.1,-4.7,-1.6,.
O=C(NCc1ccccc1Cl)c1cnccn1,.,.,16.1,66.9*,-4.1
COc1ccc(-c2ccc3c(c2)O[C@H](CN(C)Cc2cccnc2)[C@H](C)CN([C@H](C)CO)S3(=O)=O)cc1,-0.8,1.3,1.1,-9.1,.
O=C(C[C@H]1CC[C@@H]2[C@H](COC[C@H](O)CN2CCC(F)(F)F)O1)NCc1ccc(Oc2ccccc2)cc1,.,.,-15.2,71.9*,.
COc1ccccc1OCC(=O)NNC(=O)c1c(-c2ccccc2Cl)noc1C,-2.7,-0.1,15.3,.,0.6
O=C(NCc1cccc(Cl)c1)c1cnn2c1NC(c1ccco1)CC2C(F)(F)F (stereo not drawn),.,.,-5.5,24.4,0.4
O=C(Nc1ccc(O)c(-c2nc3ccccc3s2)c1)c1cc(=O)c2ccccc2o1,.,.,8.2,.,56.0*
CCC(=O)N(Cc1ccco1)c1nc(-c2ccc(OC)cc2)cs1,.,.,.,-6.9,-3.0
Cc1cc(Nc2ccccc2)cc(=O)n1C,-0.4,-6.0,59.3*,.,-4.2
C[C@@H]1CN([C@@H](C)CO)C(=O)c2cc(/C=C/c3ccccc3)cnc2O[C@H]1CN(C)C(=O)C1CCCCC1,-1.1,9.0,3.6,40.1,.
COc1ccc(NC(=O)N(C)C[C@H]2Oc3ccc(NS(=O)(=O)c4ccc(OC)cc4)cc3C(=O)N([C@@H](C)CO)C[C@H]2C)cc1,4.8,8.7,-13.5,73.2*,.
C(=N\Nc1nc2ccccc2[nH]1)/c1ccc2ncccc2c1,4.2,2.8,48.9*,-18.6,3.1
Cc1ccc(NC(=S)N(CCN(C)C)Cc2cc3cccc(C)c3[nH]c2=O)cc1,4.4,1.8,-1.5,113.8*,6.9
CO[C@H]1CN(C)C(=O)c2cc(NC(=O)C3CCC3)ccc2OC[C@@H](C)N(Cc2ccccn2)C[C@H]1C,.,.,-5.4,-9.4,.
COc1cccc(S(=O)(=O)N(C)C[C@H]2OCc3ccccc3-c3ccccc3C(=O)N([C@@H](C)CO)C[C@H]2C)c1,-3.0,-1.6,-4.5,-1.5,.
O=C(NCc1ccncc1)C(=O)NCC(c1ccco1)N1CCN(c2ccc(F)cc2)CC1 (stereo not drawn),.,.,4.5,1.3,53.1*
Cc1ccc(OCC(=O)Nc2ccc(S(=O)(=O)N(C)C3CCN(C)CC3)cc2)c(C)c1,89.8*,-4.1,.,-2.7,4.3
NNC(=O)c1nn(-c2ccc(Cl)cc2)cc1O,.,-5.9,-2.5,113.5*,-14.6
O=C(C[C@H]1CC[C@@H]2[C@H](COC[C@H](O)CN2C(=O)Nc2ccccc2)O1)NC1Cc2ccccc2C1,1.0,1.3,1.9,16.0,.
Cc1ccc2c(C)cc[n+](CCCS(=O)(=O)[O-])c2c1,.,.,-2.0,-5.9,1.0
COC(=O)CCC(=O)NNC(=O)c1ccc(Br)cc1,.,.,-5.2,100.9*,6.3
C[C@@H]1CN([C@@H](C)CO)C(=O)c2cc(-c3cccc(C#N)c3)cnc2O[C@H]1CN(C)Cc1cccnc1,0.8,1.8,5.5,-17.1,.
CN1CCC(N(C)S(=O)(=O)c2ccc(NC(=O)COc3ccc(Br)cc3Cl)cc2)CC1,-2.0,-5.0,.,.,28.2
O=C(NC(=S)Nc1ccc(Oc2ccccc2)cc1)c1ccc(Cl)cc1,.,.,3.8,37.1,54.6*
Cc1cc2ccccc2n1CCNC(=O)c1ccc(Br)o1,0.6,89.8*,.,-5.0,-5.0
CC1CC(C)CN(C(=O)CNC(=O)c2ccc3ccccc3c2)C1 (stereo not drawn),0.2,-4.7,2.6,.,2.0
